These results are taken from ChEMBL document CHEMBL1143652, “Joys of molecules. 2. Endeavors in chemical biology and medicinal chemistry” (J Med Chem, 2005).

Assay [1] has as its system 1A9/ptx-10. Kind of assay: (§1) Inhibitory concentration against beta-tubulin mutant 1A9PTX10 cell growth. To be noted: Homo sapiens. It is filed as functional, cell-based.
Another assay relates to 1A9. Nature of the assay: Inhibitory concentration against ovarian carcinoma 1A9 cell growth. It is filed as functional, cell-based. The conditions noted are these: Homo sapiens.
Assay [2] deals with 1A9/ptx-22. Nature of the assay: (§2) Inhibitory concentration against beta-tubulin mutant 1A9PTX22 cell line. In kind it is functional, cell-based. The conditions noted are these: Homo sapiens.
The subject of assay [3] is 1A9/ptx-10. The description is as §1. It is filed as functional, cell-based. To be noted: Homo sapiens. The source holds these as a separate data set.
Assay [4] concerns 1A9/ptx-22. The assay is described as §2. In kind it is functional, cell-based. The conditions noted are these: Homo sapiens. The source holds these as a separate data set.
For assay [5], the target named is Tubulin beta-4B chain (Homo sapiens) (UniProt P68371). Nature of the assay: Percent […] of tubulin by the compound. In kind it is functional. The procedure, abridged: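 Tubulin polymerization was read as percent polymerization, with test drug at 100 µM and a 90 min incubation.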
Another assay concerns the target Somatostatin receptor. Kind of assay: Binding affinity for SRIF (somatostatin) receptor. It is filed as protein assay.

Sequence of Tubulin beta-4B chain (Homo sapiens) (P68371 whole entry): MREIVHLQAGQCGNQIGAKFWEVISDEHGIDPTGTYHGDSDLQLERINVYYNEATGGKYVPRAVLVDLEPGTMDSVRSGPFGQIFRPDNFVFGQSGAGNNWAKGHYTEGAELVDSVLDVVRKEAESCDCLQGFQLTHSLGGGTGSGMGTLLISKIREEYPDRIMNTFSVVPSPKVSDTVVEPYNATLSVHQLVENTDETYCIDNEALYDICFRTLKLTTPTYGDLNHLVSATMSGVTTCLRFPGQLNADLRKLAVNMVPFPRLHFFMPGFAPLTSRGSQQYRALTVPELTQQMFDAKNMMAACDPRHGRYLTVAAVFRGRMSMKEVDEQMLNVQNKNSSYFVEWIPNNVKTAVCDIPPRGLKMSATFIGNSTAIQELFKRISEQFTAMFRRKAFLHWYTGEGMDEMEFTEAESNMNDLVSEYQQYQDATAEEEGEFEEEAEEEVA

For the compound `C/C(=C\c1csc(C)n1)[C@@H]1C[C@@H]2O[C@]2(CF)CCC[C@H](C)[C@H](O)[C@@H](C)C(=O)C(C)(C)[C@@H](O)CC(=O)O1`, the IC50 in the assay on 1A9/ptx-10 [1] was determined as 0.4 nM; with 1A9, 0.2 nM; with 1A9/ptx-22 [2], 0.2 nM; in the assay on 1A9/ptx-10 [3] it was 0.4 nM; in the assay with 1A9/ptx-22 [4], 0.2 nM. For the same compound, the TP in assay [5] came to 93%.

`OCCCCCNCC1OC(OCCc2cc3ccccc3[nH]2)C(OCc2ccccc2)C(OCc2ccccc2)C1OCc1ccccc1` (configuration not stated) came in with a concentration for half-maximal inhibition (IC50) on Somatostatin receptor of 14000 nM. This counts as double-digit micromolar.

Turning to `C/C(=C\c1csc(C)n1)[C@@H]1C[C@@H]2O[C@@H]2CCC[C@H](C)[C@H](O)[C@@H](C)C(=O)C(C)(C)[C@@H](O)CC(=O)O1` [EPOTHILONE A], the 50% inhibitory concentration (IC50) in the assay with 1A9/ptx-10 [1] came to 20 nM; in the assay on 1A9, 2.2 nM; with 1A9/ptx-22 [2], 5.9 nM; in the assay on 1A9/ptx-10 [3], 20 nM; with 1A9/ptx-22 [4], 5.9 nM. The TP in assay [5] came out at 76%.

For `C/C(=C\c1ccc(C)cn1)[C@@H]1C[C@@H]2C[C@@H]2CCC[C@H](C)[C@H](O)[C@@H](C)C(=O)C(C)(C)[C@@H](O)CC(=O)O1`, the IC50 was found to be 19.2 nM in the assay on 1A9/ptx-10 [1]; 2.5 nM in the assay with 1A9; 4.22 nM with 1A9/ptx-22 [2]; 19.2 nM in the assay on 1A9/ptx-10 [3]; 4.22 nM with 1A9/ptx-22 [4].

On Somatostatin receptor, `NCCCCCOCC1OC(OCCc2cc3ccccc3[nH]2)C(OCc2ccccc2)CC1OCc1ccccc1` (configuration not stated) showed an IC50 of 8400 nM.

On to `C/C(=C\c1csc(C)n1)[C@@H]1C[C@@H]2O[C@]2(C)CCC[C@H](C)[C@H](O)[C@@H](C)C(=O)C(C)(C)[C@@H](O)CC(=O)O1` [PATUPILONE], for which the half-inhibitory concentration (IC50) in the assay with 1A9/ptx-10 [1] was determined as 1 nM; with 1A9, 0.13 nM; in the assay on 1A9/ptx-22 [2], 0.31 nM; in the assay with 1A9/ptx-10 [3], 1 nM; in the assay with 1A9/ptx-22 [4], 0.31 nM. Also, in assay [5], the TP amounted to 98%.

On to `C/C(=C\c1csc(C)n1)[C@@H]1C[C@@H]2C[C@H]2CCC[C@H](C)[C@H](O)[C@@H](C)C(=O)C(C)(C)CCC(=O)O1`, for which the 50% inhibitory concentration (IC50) in the assay with 1A9/ptx-10 [1] was found to be 17.2 nM; in the assay with 1A9, 10.1 nM; with 1A9/ptx-22 [2], 4.7 nM; in the assay with 1A9/ptx-10 [3] it was 17.2 nM; in the assay with 1A9/ptx-22 [4], 4.7 nM.

For `C/C(=C\c1csc(C)n1)[C@@H]1C[C@@H]2C[C@@]2(C)CCC[C@H](C)[C@H](O)[C@@H](C)C(=O)C(C)(C)CCC(=O)O1`, the half-maximal inhibitory concentration (IC50) is 52 nM in the assay on 1A9/ptx-10 [1]; 15 nM in the assay on 1A9; 5 nM with 1A9/ptx-22 [2]; 52 nM in the assay with 1A9/ptx-10 [3]; 5 nM in the assay on 1A9/ptx-22 [4].

Consider `C/C(=C\c1cccc(C)n1)[C@@H]1C[C@@H]2O[C@]2(C)CCC[C@H](C)[C@H](O)[C@@H](C)C(=O)C(C)(C)[C@@H](O)CC(=O)O1`, for which the half-inhibitory concentration (IC50) turned out to be 72 nM with 1A9/ptx-10 [1]; 9 nM with 1A9; 18 nM in the assay on 1A9/ptx-22 [2]; 72 nM in the assay on 1A9/ptx-10 [3]; 18 nM in the assay with 1A9/ptx-22 [4]. The compound further returned a TP in assay [5] of 45%.

With `OCCCCCCNCC1OC(OCCc2cc3ccccc3[nH]2)C(OCc2ccccc2)CC1OCc1ccccc1` (configuration not stated), at Somatostatin receptor, the concentration for half-maximal inhibition (IC50) was determined as 34000 nM.

`OCCCCCNCC1OC(OCCc2cc3ccccc3[nH]2)C(OCc2ccccc2)CC1OCc1ccccc1` (configuration not stated) had an IC50 at Somatostatin receptor of 10000 nM.

For the compound `C/C(=C\c1ccc(C)cn1)[C@@H]1C[C@@H]2O[C@]2(C)CCC[C@H](C)[C@H](O)[C@@H](C)C(=O)C(C)(C)[C@@H](O)CC(=O)O1`, the IC50 with 1A9/ptx-10 [1] stood at 0.6 nM; in the assay with 1A9, 0.15 nM; in the assay with 1A9/ptx-22 [2], 0.15 nM; in the assay on 1A9/ptx-10 [3] it was 0.6 nM; with 1A9/ptx-22 [4] it was 0.15 nM. Further, the TP in assay [5] is 92%.

On Somatostatin receptor, `NCCCCCOCC1CC(OCc2ccccc2)C(OCc2ccccc2)C(OCCc2cc3ccccc3[nH]2)O1` (configuration not stated) showed an IC50 of 47000 nM.

For the compound `NCCCCCOC[C@@H]1O[C@@H](OCCc2cc3ccccc3[nH]2)[C@@H](OCc2ccccc2)[C@@H](OCc2ccccc2)[C@@H]1OCc1ccccc1`, the IC50 on Somatostatin receptor was 15000 nM.

Consider `CSc1nc(/C=C(\C)[C@@H]2C[C@@H]3C[C@H]3CCC[C@H](C)[C@H](O)[C@@H](C)C(=O)C(C)(C)CCC(=O)O2)cs1`, for which the IC50 came out at 3.2 nM with 1A9/ptx-10 [1]; 1.2 nM with 1A9; 0.8 nM in the assay with 1A9/ptx-22 [2]; 3.2 nM in the assay with 1A9/ptx-10 [3]; 0.8 nM in the assay on 1A9/ptx-22 [4].

On to `CSc1nc(/C=C(\C)[C@@H]2C/C=C\CCC[C@H](C)[C@H](O)[C@@H](C)C(=O)C(C)(C)[C@@H](O)CC(=O)O2)cs1`, for which the 50% inhibitory concentration (IC50) is 22 nM with 1A9/ptx-10 [1]; 9 nM with 1A9; 28 nM in the assay with 1A9/ptx-22 [2]; 22 nM with 1A9/ptx-10 [3]; 28 nM in the assay on 1A9/ptx-22 [4]. In addition, the TP in assay [5] is 92%.

`NCCCCCCOC[C@@H]1O[C@@H](OCCc2cc3ccccc3[nH]2)[C@@H](OCc2ccccc2)[C@@H](OCc2ccccc2)[C@@H]1OCc1ccccc1` registered a half-maximal inhibitory concentration (IC50) at Somatostatin receptor of 11000 nM.

For the compound `C/C(=C\c1ccc(C)cn1)[C@@H]1C[C@@H]2C[C@H]2CCC[C@H](C)[C@H](O)[C@@H](C)C(=O)C(C)(C)CCC(=O)O1`, the 50% inhibitory concentration (IC50) amounted to 5.9 nM with 1A9/ptx-10 [1]; 0.6 nM in the assay with 1A9; 1.4 nM in the assay on 1A9/ptx-22 [2]; 5.9 nM in the assay on 1A9/ptx-10 [3]; 1.4 nM with 1A9/ptx-22 [4].

In the case of `CSc1nc(/C=C(\C)[C@@H]2C[C@@H]3C[C@@]3(C)CCC[C@H](C)[C@H](O)[C@@H](C)C(=O)C(C)(C)CCC(=O)O2)cs1`, the 50% inhibitory concentration (IC50) in the assay with 1A9/ptx-10 [1] came out at 5.7 nM; in the assay on 1A9, 3.5 nM; in the assay on 1A9/ptx-22 [2], 11.5 nM; in the assay with 1A9/ptx-10 [3], 5.7 nM; in the assay with 1A9/ptx-22 [4] it was 11.5 nM.

On Somatostatin receptor, `NCCCCCCOCC1OC(OCCc2cc3ccccc3[nH]2)C(OCc2ccccc2)CC1OCc1ccccc1` (configuration not stated) had an IC50 of 6600 nM.

On Somatostatin receptor, `NCCCCCOCC1OC(OCCc2cc3ccccc3[nH]2)CC(OCc2ccccc2)C1OCc1ccccc1` (configuration not stated) gave an IC50 of 35000 nM.

As to `C/C(=C\c1cc(C)ccn1)[C@@H]1C[C@@H]2O[C@]2(C)CCC[C@H](C)[C@H](O)[C@@H](C)C(=O)C(C)(C)[C@@H](O)CC(=O)O1`, the IC50 with 1A9/ptx-10 [1] worked out at 0.36 nM; with 1A9, 0.1 nM; with 1A9/ptx-22 [2], 0.1 nM; in the assay with 1A9/ptx-10 [3] it was 0.36 nM; with 1A9/ptx-22 [4], 0.1 nM. In addition, the TP in assay [5] turned out to be 90.3%.

Take `CSc1nc(/C=C(\C)[C@@H]2C[C@@H]3O[C@]3(C)CCC[C@H](C)[C@H](O)[C@@H](C)C(=O)C(C)(C)[C@@H](O)CC(=O)O2)cs1`: the IC50 in the assay with 1A9/ptx-10 [1] was found to be 0.26 nM; with 1A9, 0.17 nM; in the assay with 1A9/ptx-22 [2] it was 0.25 nM; with 1A9/ptx-10 [3], 0.26 nM; with 1A9/ptx-22 [4] it was 0.25 nM.

Consider `C/C(=C\c1ccc(C)cn1)[C@@H]1C[C@@H]2C[C@@]2(C)CCC[C@H](C)[C@H](O)[C@@H](C)C(=O)C(C)(C)CCC(=O)O1`, for which the IC50 in the assay on 1A9/ptx-10 [1] came out at 10.9 nM; in the assay on 1A9 it was 1.74 nM; with 1A9/ptx-22 [2], 5.6 nM; in the assay on 1A9/ptx-10 [3], 10.9 nM; with 1A9/ptx-22 [4], 5.6 nM.

`OCCCCCCNCC1OC(OCCc2cc3ccccc3[nH]2)C(OCc2ccccc2)C(OCc2ccccc2)C1OCc1ccccc1` (configuration not stated) registered an IC50 on Somatostatin receptor of 5100 nM.

As for `C/C(=C\c1csc(C)n1)[C@@H]1C[C@@H]2C[C@@H]2CCC[C@H](C)[C@H](O)[C@@H](C)C(=O)C(C)(C)[C@@H](O)CC(=O)O1`, the half-inhibitory concentration (IC50) with 1A9/ptx-10 [1] was 9 nM; in the assay on 1A9 it was 0.25 nM; in the assay with 1A9/ptx-22 [2], 2 nM; in the assay with 1A9/ptx-10 [3] it was 9 nM; in the assay on 1A9/ptx-22 [4] it was 2 nM.
